Results: ChEMBL document CHEMBL1133680, “Benzo[c]quinolizin-3-ones: a novel class of potent and selective nonsteroidal inhibitors of human steroid 5alpha-reductase 1” (J Med Chem, 2000)
Blank lines part the entries; values can stand above or below the molecule they belong to.

Key:
[1] = target: T1, 3-oxo-5-alpha-steroid 4-dehydrogenase 1 (Homo sapiens, UniProt P18405); assay: Inhibition of recombinant Steroid 5-alpha-reductase type I expressed in CHO cells; assay type: cell-based
T1 sequence (P18405 whole entry): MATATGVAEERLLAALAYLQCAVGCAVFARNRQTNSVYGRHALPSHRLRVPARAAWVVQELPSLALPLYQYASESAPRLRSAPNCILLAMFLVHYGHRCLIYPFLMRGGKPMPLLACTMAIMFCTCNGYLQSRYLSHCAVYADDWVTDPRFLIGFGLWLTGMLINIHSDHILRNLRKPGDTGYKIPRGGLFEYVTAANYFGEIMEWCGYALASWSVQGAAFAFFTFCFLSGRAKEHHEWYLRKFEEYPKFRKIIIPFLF

[2] = target: T1, 3-oxo-5-alpha-steroid 4-dehydrogenase 1; assay: Inhibition of recombinant steroid 5-alpha-reductase type I expressed in CHO cells; assay type: cell-based
[3] = target: T2, 3-oxo-5-alpha-steroid 4-dehydrogenase 2 (Homo sapiens) (UniProt P31213); assay: Inhibitory activity against steroid 5-alpha-reductase type 2 in human prostate homogenates at 10 uM; assay type: tissue-based; conditions: Prostate gland
T2 sequence (whole entry): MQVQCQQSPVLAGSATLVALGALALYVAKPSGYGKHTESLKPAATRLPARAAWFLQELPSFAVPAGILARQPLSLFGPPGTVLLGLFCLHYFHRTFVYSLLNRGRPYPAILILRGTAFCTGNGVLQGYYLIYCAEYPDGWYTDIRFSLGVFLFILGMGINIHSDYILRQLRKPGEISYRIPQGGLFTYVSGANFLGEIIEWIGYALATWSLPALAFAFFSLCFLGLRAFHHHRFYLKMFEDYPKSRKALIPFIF
In short: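 Native 5αR-2 assayed in total human prostate homogenate with 50 nM testosterone, a level below the 5αR-1 Km so only type 2 is active. Percent inhibition was measured at 10 µM inhibitor.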

[4] = target: T1, 3-oxo-5-alpha-steroid 4-dehydrogenase 1; assay: Inhibitory activity against Steroid 5-alpha-reductase type I in human scalp homogenates; assay type: tissue-based
In short: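 Native 5αR-1 assayed in total human scalp homogenate with testosterone at micromolar level. 10 nM finasteride was included to suppress the co-active 5αR-2, and the value is reported as IC50.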

[5] = target: T1, 3-oxo-5-alpha-steroid 4-dehydrogenase 1; assay: Inhibition constant against recombinant Steroid 5-alpha-reductase type I expressed in CHO cells; assay type: cell-based
[6] = target: T3, 3-oxo-5-alpha-steroid 4-dehydrogenase 2 (Homo sapiens, UniProt P31213); assay: Inhibitory activity against steroid 5-alpha-reductase type 2 in human prostate homogenates; assay type: tissue-based, Prostate gland
T3 sequence (P31213 whole entry): T2 sequence (whole entry)
In short: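 Native 5αR-2 in total human prostate homogenate, with 50 nM testosterone so that only type 2 is active (Km 0.2 µM vs 1.7 µM for type 1). Inhibition measured at 10 µM or as IC50. Finasteride and LY191704 used as selectivity controls.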

[7] = target: T1, 3-oxo-5-alpha-steroid 4-dehydrogenase 1; assay: Inhibitory activity against recombinant Steroid 5-alpha-reductase type I expressed in CHO cells; assay type: cell-based

Structure (SMILES): CC1Cc2cc(Cl)ccc2-n2ccc(=O)cc21 (configuration not stated)
IC50 [1]: 1880 nM

Structure (SMILES): Cc1ccc2c(c1)C(C)CC1=CC(=O)CCN12 (configuration not stated)
IC50 [1]: 14.3 nM

Structure (SMILES): CN1C(=O)CC[C@@H]2c3ccc(Cl)cc3CC[C@H]21 [BEXLOSTERIDE]
inhibition [3]: 19% | IC50 [4]: 2.3 nM

Structure (SMILES): CC1=C2CC(C)c3cc(C)ccc3N2CCC1=O (configuration not stated)
IC50 [1]: 15.8 nM

Structure (SMILES): CC1=C2CCc3cc(Cl)ccc3N2CCC1=O
Ki [5]: 2.7 nM | inhibition [3]: 20% | IC50 [2]: 7.6 nM | IC50 [4]: 41 nM

Structure (SMILES): CC1C(=O)C=CN2c3ccccc3CCC12 (configuration not stated)
IC50 [1]: 4300 nM

Structure (SMILES): CC(C)(C)NC(=O)[C@H]1CC[C@H]2[C@@H]3CC[C@H]4NC(=O)C=C[C@]4(C)[C@H]3CC[C@]12C [FINASTERIDE]
IC50 [6]: 2.2 nM | Ki [7]: 366 nM

Structure (SMILES): Cc1ccc2c(c1)CCC1=CC(=O)CCN12
IC50 [2]: 376 nM

Structure (SMILES): CC1=C2CCc3ccccc3N2CCC1=O
IC50 [2]: 185 nM

Structure (SMILES): C[C@@H]1C(=O)C=CN2c3ccccc3CCC12 (some centres not stated)
IC50 [2]: 2700 nM

Structure (SMILES): CC1=C2CCc3cc(C)ccc3N2CCC1=O
Ki [5]: 5.8 nM | inhibition [3]: 20% | IC50 [2]: 20 nM | IC50 [4]: 41 nM

Structure (SMILES): Cc1c2n(ccc1=O)-c1ccccc1CC2
IC50 [1]: 1400 nM

Structure (SMILES): CC1=C2CC(C)c3cc(Cl)ccc3N2CCC1=O (configuration not stated)
IC50 [1]: 8.5 nM

Continued, values first:

IC50 [2]: 141 nM
Structure (SMILES): CC1C(=O)C=CN2c3ccc(Cl)cc3CCC12 (configuration not stated)

IC50 [1]: 14.4 nM
Structure (SMILES): CC1CC2=CC(=O)CCN2c2ccc(Cl)cc21 (configuration not stated)

IC50 [2]: 137 nM
Structure (SMILES): Cc1ccc2c(c1)CCC1[C@H](C)C(=O)C=CN21 (some centres not stated)

IC50 [1]: 312 nM
Structure (SMILES): Cc1ccc2c(c1)CCC1C(C)C(=O)C=CN21 (configuration not stated)

IC50 [1]: 15.6 nM
Structure (SMILES): CC1=C2C(C)Cc3cc(Cl)ccc3N2CCC1=O (configuration not stated)

IC50 [1]: 204 nM
Structure (SMILES): CC1CC(=O)C=C2CCc3cc(Cl)ccc3N21 (configuration not stated)

IC50 [2]: 346 nM
Structure (SMILES): CC1Cc2cc(Cl)ccc2N2CCC(=O)C=C12 (configuration not stated)

IC50 [2]: 9100 nM
Structure (SMILES): C[C@H]1Cc2cc(Cl)ccc2N2C=CC(=O)CC12 (some centres not stated)

IC50 [2]: 188 nM
Structure (SMILES): C[C@@H]1CC2CC(=O)C=CN2c2ccc(Cl)cc21 (some centres not stated)

IC50 [2]: 176 nM
Structure (SMILES): Cc1ccc2c(c1)CCC1CC(=O)C=CN21 (configuration not stated)

IC50 [2]: 459 nM
Structure (SMILES): O=C1C=CN2c3ccc(Cl)cc3CCC2C1 (configuration not stated)
